Results on 18 molecules are retold here after ChEMBL document CHEMBL1938254, “Semisynthetic neoboutomellerone derivatives as ubiquitin-proteasome pathway inhibitors” (Bioorg Med Chem, 2012).

Test [1] in a line: Cytotoxicity against human WM266.4 cells after 72 hrs by ATPlite assay. It counts as functional, cell-based. The note with it: WM 266-4, 72 h. The method in brief: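 WM-266-4 metastatic melanoma cells grown in DMEM with 10% fetal calf serum, 2 mM L-glutamine, fungizone and penicillin–streptomycin at 37 °C, 5% CO2. Seeded at 3 × 10⁴ cells/ml, left 24 h, then exposed to increasing compound concentrations for 72 h. Viability read as ATP level (ATPlite). IC50 from nonlinear sigmoidal fit with variable Hill slope; mean of two independent experiments.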
(In general: ATP-based viability assays read luminescence as a measure of living cells.)

For test [2], the system named is DLD-1. Briefly: Inhibition of 20S proteasome in human DLD1 cells transfected with 4Ub-Luc gene assessed as bioluminescence induction factor at 5 uM after 8 hrs by luciferase reporter gene assay relative to epoxomicin. It counts as cell-based. The method in brief:
(§1)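 Stably transfected DLD-1 cells expressing 4Ub-Luc reporter, cultured in MEM with 5% heat-inactivated serum. Seeded at 10⁴ cells/well and treated with compound or solvent for 8 h. Luciferase activity in lysates read by luminometer. Induction factor = signal of treated over untreated cells, normalised to epoxomicin at 10^-7 M run in parallel (set to 100). IF ≥10 counted active.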

Test [3] deals with DLD-1. Briefly: Inhibition of 20S proteasome in human DLD1 cells transfected with 4Ub-Luc gene assessed as bioluminescence induction factor at 1 uM after 8 hrs by luciferase reporter gene assay relative to epoxomicin. It counts as cell-based. The method in brief: as §1
For test [4], the system named is DLD-1. As to the kind of experiment: Inhibition of 20S proteasome in human DLD1 cells transfected with 4Ub-Luc gene assessed as bioluminescence induction factor at 0.5 uM after 8 hrs by luciferase reporter gene assay relative to epoxomicin. It counts as cell-based. The method in brief: as §1
Background: In a reporter assay the amount or activity of a reporter protein is the signal.

The subject of test [5] is DLD-1. As to the kind of experiment: Inhibition of 20S proteasome activity in human DLD1 cells transfected with 4Ub-Luc gene assessed as bioluminescence induction factor at 10 uM after 8 hrs by luciferase reporter gene assay relative to epoxomicin. Format: cell-based. In outline:
as §1

Test [6] can be described thus: Inhibition of chymotrypsin-like activity of 20S proteasome in human DLD1 cells transfected with 4Ub-Luc gene using Succinyl-Leu-Leu-Val-Tyr-AMC as substrate after 6 hrs by spectrofluorometric analysis. Format: cell-based. The note with it: dld-1. The method in brief:
(§2)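 DLD-1 4Ub-Luc cells seeded at 10⁴ cells/well, exposed to compound or solvent for 6 h, then 30 min in reaction buffer (30 mM Tris–HCl pH 7.5, 1 mM ATP). Chymotrypsin-like and PGPH activities read with specific fluorogenic substrates.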

The nature of test [7]: Inhibition of peptide-glutamyl-peptide-hydrolyzing activity of 20S proteasome in human DLD1 cells transfected with 4Ub-Luc gene using Z-Leu-Leu-Glu-AMC as substrate after 6 hrs by spectrofluorometric analysis. The note with it: dld-1. It counts as cell-based. In outline: as §2

Where “and” joins values, the source holds several entries; their conditions need not be identical. Equal values may be shown once.

On to `C=CCOC[C@H](C)C(=C)C(=O)[C@H](O)[C@@H](C)[C@H]1[C@@H](OC(C)=O)C[C@@]2(C)[C@@H]3CC[C@H]4[C@H](C)C(=O)C=C[C@@]45C[C@@]35CC[C@]12C`, for which, in test [1], the half-maximal inhibitory concentration (IC50) was 0.78 µM. In addition, the fold change (FC) in the test with DLD-1 [2] was found to be 13; in the test with DLD-1 [3] it was 49; with DLD-1 [4], 3.7; with DLD-1 [5] it was 1.5.

`C=C(C(=O)[C@H](OC(C)=O)[C@@H](C)[C@H]1[C@@H](OC(C)=O)C[C@@]2(C)[C@@H]3CC[C@H]4[C@H](C)C(=O)C=C[C@@]45C[C@@]35CC[C@]12C)[C@@H](C)COC(=O)CN(C)C`: the IC50 came to 0.61 µM in test [1], 31 µM in test [6] and 52 µM in test [7]. In addition, the fold change (FC) was determined as 11 in the test with DLD-1 [2], 50 in the test with DLD-1 [3], 66 in the test on DLD-1 [4] and 2.7 in the test on DLD-1 [5].

With `C=C(C(=O)[C@H](O)[C@@H](C)[C@H]1[C@@H](OC(C)=O)C[C@@]2(C)[C@@H]3CC[C@H]4[C@H](C)C(=O)C=C[C@@]45C[C@@]35CC[C@]12C)[C@@H](C)COC(=O)N1CCN(C)CC1`, the results for the half-inhibitory concentration (IC50) in test [1], in test [6] and in test [7] were 0.46 µM, 39 µM and 32 µM, respectively.

Take `C=C(C(=O)[C@H](OC(C)=O)[C@@H](C)[C@H]1[C@@H](OC(C)=O)C[C@@]2(C)[C@@H]3CC[C@H]4[C@H](C)C(=O)C=C[C@@]45C[C@@]35CC[C@]12C)[C@@H](C)COC(=O)N1CCN(C)CC1`: the IC50 in test [1] came to 0.5 µM; in test [6], 13 µM; in test [7], 16 µM. Moreover, the fold change (FC) with DLD-1 [2] was found to be 4.2; with DLD-1 [3], 68; with DLD-1 [4], 8; in the test with DLD-1 [5], 1.

Take `C=C(C(=O)[C@H](OC(=O)CCl)[C@@H](C)[C@H]1[C@@H](OC(C)=O)C[C@@]2(C)[C@@H]3CC[C@H]4[C@H](C)C(=O)C=C[C@@]45C[C@@]35CC[C@]12C)[C@@H](C)COC(C)=O`: the half-inhibitory concentration (IC50) in test [1] was found to be 0.66 µM; in test [6] it was 50 µM; in test [7], 100 µM. The fold change (FC) in the test on DLD-1 [2] was 21; in the test on DLD-1 [3] it was 64; with DLD-1 [4], 23; in the test with DLD-1 [5], 5.

Consider `C=C(C(=O)[C@H](O)[C@@H](C)[C@H]1[C@@H](OC(C)=O)C[C@@]2(C)[C@@H]3CC[C@H]4[C@H](C)C(=O)C=C[C@@]45C[C@@]35CC[C@]12C)[C@@H](C)COC(=O)Nc1ccc(N(C)C)cc1`, for which the IC50 in test [1] is 0.82 µM; in test [6], greater than 1000 µM; in test [7], greater than 1000 µM. For the same molecule, the fold change (FC) is 47 with DLD-1 [2], 51 with DLD-1 [3], 11 in the test on DLD-1 [4] and 34 in the test on DLD-1 [5].

As for `C=CCOC[C@H](C)C(=C)C(=O)[C@H](OC(C)=O)[C@@H](C)[C@H]1[C@@H](OC(C)=O)C[C@@]2(C)[C@@H]3CC[C@H]4[C@H](C)C(=O)C=C[C@@]45C[C@@]35CC[C@]12C`, the fold change (FC) worked out at 49 in the test with DLD-1 [2], 15 with DLD-1 [3], 1.8 in the test with DLD-1 [4] and 19 in the test on DLD-1 [5]. The IC50 in test [6] and in test [7] was 100 µM throughout.

For `C=C(C(=O)[C@H](OC(C)=O)[C@@H](C)[C@H]1[C@@H](OC(C)=O)C[C@@]2(C)[C@@H]3CC[C@H]4[C@H](C)C(=O)C=C[C@@]45C[C@@]35CC[C@]12C)[C@@H](C)COC(=O)Nc1ccc(N(C)C)cc1`, the concentration for half-maximal inhibition (IC50) in test [1] was 0.96 µM; in test [6], greater than 1000 µM; in test [7], greater than 1000 µM. The fold change (FC) in the test with DLD-1 [2] was 63; in the test with DLD-1 [3] it was 51; with DLD-1 [4] it was 19; in the test on DLD-1 [5] it was 60.

Take `C=C(C(=O)[C@H](OC(=O)CCC(=O)O)[C@@H](C)[C@H]1[C@@H](OC(C)=O)C[C@@]2(C)[C@@H]3CC[C@H]4[C@H](C)C(=O)C=C[C@@]45C[C@@]35CC[C@]12C)[C@@H](C)COC(C)=O`: the fold change (FC) in the test with DLD-1 [2] worked out at 16; in the test on DLD-1 [3] it was 69; in the test with DLD-1 [4], 2; with DLD-1 [5], 3. The half-inhibitory concentration (IC50) was 12 µM in test [6] and 10 µM in test [7].

Regarding `C=C(C(=O)[C@H](OC(C)=O)[C@@H](C)[C@H]1[C@@H](OC(C)=O)C[C@@]2(C)[C@@H]3CC[C@H]4[C@H](C)C(=O)C=C[C@@]45C[C@@]35CC[C@]12C)[C@@H](C)CO` [NEOBOUTOMELLERONE], the results for the half-maximal inhibitory concentration (IC50) in test [1], in test [6] and in test [7] were 2.8 µM, 16 µM and 23 µM, respectively. The fold change (FC) was determined as 37 with DLD-1 [2], 48 in the test with DLD-1 [3], 2.1 with DLD-1 [4] and 4.4 with DLD-1 [5].

On to `C=C(C(=O)[C@H](OC(C)=O)[C@@H](C)[C@H]1[C@@H](OC(C)=O)C[C@@]2(C)[C@@H]3CC[C@H]4[C@H](C)C(=O)C=C[C@@]45C[C@@]35CC[C@]12C)[C@@H](C)COC(C)=O`, for which the values for the concentration for half-maximal inhibition (IC50) in test [1], in test [6] and in test [7] were 1.5 µM, 35 µM and 43 µM, respectively. For the same molecule, the results for the fold change (FC) in the test with DLD-1 [2], with DLD-1 [3] and in the test on DLD-1 [4] were 48, 11 and 1.1, respectively.

As to `C=C(C(=O)[C@H](OC(C)=O)[C@@H](C)[C@H]1[C@@H](OC(C)=O)C[C@@]2(C)[C@@H]3CC[C@H]4[C@H](C)C(=O)C=C[C@@]45C[C@@]35CC[C@]12C)[C@@H](C)COC(=O)Nc1ccccc1`, the 50% inhibitory concentration (IC50) was 0.19 µM in test [1], greater than 1000 µM in test [6] and greater than 1000 µM in test [7]. The figures for the fold change (FC) with DLD-1 [2], in the test on DLD-1 [3] and in the test with DLD-1 [4] were 60, 42 and 6.4, respectively.

Turning to `C=C(C(=O)[C@H](O)[C@@H](C)[C@H]1[C@@H](OC(C)=O)C[C@@]2(C)[C@@H]3CC[C@H]4[C@H](C)C(=O)C=C[C@@]45C[C@@]35CC[C@]12C)[C@@H](C)CO`, the values for the IC50 in test [1], in test [6] and in test [7] were 1.6 µM, 42 µM and 51 µM, respectively. Moreover, the fold change (FC) worked out at 28 in the test with DLD-1 [2], 45 in the test on DLD-1 [3], 1.4 in the test with DLD-1 [4] and 2.9 with DLD-1 [5].

As for `C=C(C(=O)[C@H](OC(C)=O)[C@@H](C)[C@H]1[C@@H](OC(C)=O)C[C@@]2(C)[C@@H]3CC[C@H]4[C@H](C)C(=O)C=C[C@@]45C[C@@]35CC[C@]12C)[C@@H](C)COC(=O)CCC(=O)O`, the fold change (FC) was 20 and 15 in the test with DLD-1 [2]; 45 and 61 with DLD-1 [3]; 1.4 and 2 with DLD-1 [4]; 4.4 and 3.7 in the test with DLD-1 [5]. Further, the IC50 stood at 25 µM in test [6] and 37 µM in test [7].

Consider `C=C(C(=O)[C@H](OC(=O)CNC(=O)OC(C)(C)C)[C@@H](C)[C@H]1[C@@H](OC(C)=O)C[C@@]2(C)[C@@H]3CC[C@H]4[C@H](C)C(=O)C=C[C@@]45C[C@@]35CC[C@]12C)[C@@H](C)COC(C)=O`, for which the IC50 amounted to 1 µM in test [1], 17 µM in test [6] and 23 µM in test [7]. Also, the fold change (FC) was 3.4 with DLD-1 [2], 69 in the test on DLD-1 [3], 76 with DLD-1 [4] and 1.6 in the test with DLD-1 [5].

On to `C=C(C(=O)[C@H](OC(=O)CNC(=O)OC(C)(C)C)[C@@H](C)[C@H]1[C@@H](OC(C)=O)C[C@@]2(C)[C@@H]3CC[C@H]4[C@H](C)C(=O)C=C[C@@]45C[C@@]35CC[C@]12C)[C@@H](C)COC(=O)CNC(=O)OC(C)(C)C`, for which the fold change (FC) with DLD-1 [2] is 33; in the test with DLD-1 [3], 47; with DLD-1 [4], 4.3; in the test with DLD-1 [5] it was 17. For the same molecule, the results for the 50% inhibitory concentration (IC50) in test [6] and in test [7] were 21 µM and 38 µM, respectively.

Regarding `C=C(C(=O)[C@H](OC(C)=O)[C@@H](C)[C@H]1[C@@H](OC(C)=O)C[C@@]2(C)[C@@H]3CC[C@H]4[C@H](C)C(=O)C=C[C@@]45C[C@@]35CC[C@]12C)[C@@H](C)COC(=O)CCN(CC)CC`, the fold change (FC) came to 11 in the test on DLD-1 [2], 26 with DLD-1 [3], 1.5 with DLD-1 [4] and 2.7 with DLD-1 [5]. The concentration for half-maximal inhibition (IC50) in test [6] turned out to be 10 µM; in test [7], 9.4 µM.

Turning to `C=CC(=O)OC[C@H](C)C(=C)C(=O)[C@H](OC(C)=O)[C@@H](C)[C@H]1[C@@H](OC(C)=O)C[C@@]2(C)[C@@H]3CC[C@H]4[C@H](C)C(=O)C=C[C@@]45C[C@@]35CC[C@]12C`, the fold change (FC) in the test with DLD-1 [2] was 18; in the test with DLD-1 [3], 20; in the test with DLD-1 [4], 1.4; in the test with DLD-1 [5] it was 2.2. In addition, the half-maximal inhibitory concentration (IC50) in test [6] came to 14 µM; in test [7], 13 µM.

Usually IC50 stands for the concentration that gives 50% inhibition.
